According to publication PMC6061410 (Clinical Drug Investigation, 2018):

Assays:
healthy young subjects = assay: Safety and tolerability; format: in vivo, human
Summary of the method: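 Adverse events were recorded by system organ class and preferred term in 12 healthy young subjects. Each received single fasted 25-mg doses in the morning and evening, open-label crossover, washout ≥11 days. Baselines were the last measurements before the morning dose and before the evening dose.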

[1] = cited from earlier work
[2] = Pharmacokinetics after single and multiple doses, part 1; format: in vivo, human; details: for AUCτ,ss,norm / Cmax,ss,norm / AUC0–24,norm / Cmax,norm / AUC(0-t) / AUC / Cmax: gMean (%CV); for AUC: AUCτ,ss; for Tmax: median and range (minimum, maximum)
Summary of the method: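 Randomised 3:1 double-blind placebo-controlled groups (9 active, 3 placebo) of healthy young or elderly subjects took 5- or 25-mg tablets. Dosing was a single dose on day 1, QD or BID for 10 days from day 4, and a single dose on day 14. Fasted on days 1 and 14. Blood was sampled through day 23 and urine after first and last doses (QD only). Plasma/urine LC-MS/MS used a seven-point calibration. Geometric mean (%CV) values were reported.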

[3] = Pharmacokinetics of 25-mg single morning or evening dose, part 2; format: in vivo, human
Summary of the method: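 Open-label two-period crossover in 12 healthy young subjects. Each took single fasted 25-mg doses, morning and evening, separated by a washout of at least 11 days. Blood was sampled pre-dose to 96 h and measured by LC-MS/MS. AUC0–tz, AUC0–∞ and Cmax were given as adjusted gMeans with evening/morning ratio and 90% CI. tmax was given as median (range).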

[4] = elderly, 25 mg QD, multiple dose
[5] = elderly, 50 mg QD, multiple dose

C[C@@H](Oc1ccc(S(C)(=O)=O)cc1C(=O)N1C[C@@H]2C[C@]2(c2cc(C(F)(F)F)on2)C1)C(F)(F)F [BI 425809]
changes in laboratory parameters, vital signs, 12-lead ECG, examinations, suicidality, oxygen saturation, VAS (healthy young subjects; part 2, single 25 mg doses): No clinically relevant changes | serious AEs (healthy young subjects; part 2, single 25 mg doses): No serious AEs were reported | Dizziness (healthy young subjects; young, part 2, 25 mg QD): 0 (–) n (%) | Eye disorders (healthy young subjects; young, part 2, 25 mg QD): 0 (–) n (%) | Gastrointestinal disorders (healthy young subjects; young, part 2, 25 mg QD): 0 (–) n (%) | General disorders and administration site conditions (healthy young subjects; young, part 2, 25 mg QD): 0 n (%) | Headache (healthy young subjects; young, part 2, 25 mg QD): 1 (8.3) n (%) | Infections and infestations (healthy young subjects; young, part 2, 25 mg QD): 1 (8.3) n (%) | Insomnia (healthy young subjects; young, part 2, 25 mg QD): 0 (–) n (%) | Musculoskeletal and connective tissue disorders (healthy young subjects; young, part 2, 25 mg QD): 0 (–) n (%) | Nasopharyngitis (healthy young subjects; young, part 2, 25 mg QD): 1 (8.3) n (%) | Nervous system disorder (healthy young subjects; young, part 2, 25 mg QD): 1 (8.3) n (%) | Ocular discomfort (healthy young subjects; young, part 2, 25 mg QD): 0 (–) n (%) | Psychiatric disorders (healthy young subjects; young, part 2, 25 mg QD): 0 (–) n (%) | Subjects with AEs leading to study discontinuation (healthy young subjects; young, part 2, 25 mg QD): 0 (–) n (%) | Subjects with investigator-defined drug-related AEs (healthy young subjects; young, part 2, 25 mg QD): 0 (–) n (%) | Total with AEs (healthy young subjects; young, part 2, 25 mg QD): 2 (16.7) n (%) | Vision blurred (healthy young subjects; young, part 2, 25 mg QD): 0 (–) n (%) | Adjusted gMean ratio Cmax, tablet fasted vs. oral solution fasted ([1]; 90% CI 45.1–55.4): 50.0% | Adjusted gMean ratio AUC0–tz, tablet fasted vs. oral solution fasted ([1]; 90% CI 74.0–87.6): 80.5% | Adjusted gMean ratio AUC0–tz, tablet fed vs. strongly fasted ([1]; high-fat/high-calorie breakfast ~ 1000 kcal, 90% CI 115.7–137.0): 125.9% | Adjusted gMean ratio Cmax, tablet fed vs. strongly fasted ([1]; high-fat/high-calorie breakfast ~ 1000 kcal, 90% CI 128.3–157.4): 142.1% | increase in AUC, high-fat/high-calorie meal vs. fasted ([1]; single dose 25 mg tablet): 26% | increase in Cmax, high-fat/high-calorie meal vs. fasted ([1]; single dose 25 mg tablet): 42% | median time to maximum plasma concentration ([1]; single doses 0.5–150 mg, oral solution, young healthy male volunteers): ~ 45 min | tolerability of single doses ([1]; single doses up to 100 mg, oral solution, young healthy male volunteers): generally well tolerated | dose proportionality of exposure parameters (Cmax, AUC0–24, Cmax,ss and AUCτ,ss) ([2]; 10 and 25 mg, tablet): dose proportionality was observed | linearity index ([2]; QD groups): ~1 | time to steady state after the start of multiple dosing ([2]; all treatment groups): 2 to 6 days | dose proportionality of exposure ([2]; doses of ≥ 50 mg, tablet): clearly less than dose proportional | AUCτ,ss,norm [2, 4]: 439 (11.6) nmol·h/L/mg | Cmax,ss,norm [2, 4]: 24.7 (10.9) nmol/L/mg | AUC0–24,norm ([2]; elderly, 25 mg QD, single dose): 139 (18.5) nmol·h/L/mg | Cmax,norm ([2]; elderly, 25 mg QD, single dose): 9.4 (18.7) nmol/L/mg | AUCτ,ss,norm [2, 5]: 278 (30.8) nmol·h/L/mg | Cmax,ss,norm [2, 5]: 16.0 (25.0) nmol/L/mg | AUC0–24,norm ([2]; elderly, 50 mg QD, single dose): 112 (17.9) nmol·h/L/mg | Cmax,norm ([2]; elderly, 50 mg QD, single dose): 7.43 (25.9) nmol/L/mg | AUC(0-t) ([2]; human, plasma, oral, 10 mg, AUC0–24, young, 10 mg QD, single dose): 1.41 µM·h | AUC ([2]; human, plasma, oral, 10 mg, young, 10 mg QD, multiple dose): 3.87 µM·h | Cmax ([2]; human, plasma, oral, 10 mg, Cmax, young, 10 mg QD, single dose): 109 nM | Tmax ([2]; human, plasma, oral, 10 mg, tmax,ss, young, 10 mg QD, multiple dose): 4.5 h | AUC(0-t) ([2]; human, plasma, oral, 25 mg, AUC0–24, elderly, 25 mg QD, single dose): 3.46 µM·h | AUC(0-t) ([2]; human, plasma, oral, 25 mg, AUC0–24, young, 25 mg QD, single dose): 3.72 µM·h | AUC ([2]; human, plasma, oral, 25 mg, elderly, 25 mg QD, multiple dose): 11 µM·h | AUC ([2]; human, plasma, oral, 25 mg, young, 25 mg QD, multiple dose): 10.6 µM·h | Cmax ([2]; human, plasma, oral, 25 mg, Cmax, elderly, 25 mg QD, single dose): 235 nM | Cmax ([2]; human, plasma, oral, 25 mg, Cmax, young, 25 mg QD, single dose): 278 nM | Cmax ([2]; human, plasma, oral, 25 mg, Cmax,ss, elderly, 25 mg QD, multiple dose): 618 nM | Cmax ([2]; human, plasma, oral, 25 mg, Cmax,ss, young, 25 mg QD, multiple dose): 582 nM | Tmax ([2]; human, plasma, oral, 25 mg, tmax, elderly, 25 mg QD, single dose): 3.5 h | Tmax ([2]; human, plasma, oral, 25 mg, tmax, young, 25 mg QD, single dose): 4.5 h | Tmax ([2]; human, plasma, oral, 25 mg, tmax,ss, elderly, 25 mg QD, multiple dose): 3 h | Tmax ([2]; human, plasma, oral, 25 mg, tmax,ss, young, 25 mg QD, multiple dose): 3.75 h | AUC(0-t) ([2]; human, plasma, oral, 50 mg, AUC0–24, elderly, 50 mg QD, single dose): 5.62 µM·h | AUC(0-t) ([2]; human, plasma, oral, 50 mg, AUC0–24, young, 50 mg QD, single dose): 6.02 µM·h | AUC ([2]; human, plasma, oral, 50 mg, elderly, 50 mg QD, multiple dose): 13.9 µM·h | AUC ([2]; human, plasma, oral, 50 mg, young, 50 mg QD, multiple dose): 14.2 µM·h | Cmax ([2]; human, plasma, oral, 50 mg, Cmax, elderly, 50 mg QD, single dose): 371 nM | Cmax ([2]; human, plasma, oral, 50 mg, Cmax, young, 50 mg QD, single dose): 397 nM | Cmax ([2]; human, plasma, oral, 50 mg, Cmax,ss, elderly, 50 mg QD, multiple dose): 802 nM | Cmax ([2]; human, plasma, oral, 50 mg, Cmax,ss, young, 50 mg QD, multiple dose): 800 nM | Tmax ([2]; human, plasma, oral, 50 mg, tmax, elderly, 50 mg QD, single dose): 4.5 h | Tmax ([2]; human, plasma, oral, 50 mg, tmax, young, 50 mg QD, single dose): 4.5 h | Tmax ([2]; human, plasma, oral, 50 mg, tmax,ss, elderly, 50 mg QD, multiple dose): 4.5 h | Tmax ([2]; human, plasma, oral, 50 mg, tmax,ss, young, 50 mg QD, multiple dose): 3.5 h | AUC(0-t) ([2]; human, plasma, oral, 75 mg, AUC0–24, young, 75 mg BID, single dose, fed): 12 µM·h | AUC(0-t) ([2]; human, plasma, oral, 75 mg, AUC0–24, young, 75 mg QD, single dose, fasted): 7.17 µM·h | AUC ([2]; human, plasma, oral, 75 mg, young, 75 mg QD, multiple dose): 16.5 µM·h | Cmax ([2]; human, plasma, oral, 75 mg, Cmax, young, 75 mg BID, single dose, fed): 884 nM | Cmax ([2]; human, plasma, oral, 75 mg, Cmax, young, 75 mg QD, single dose, fasted): 451 nM | Cmax ([2]; human, plasma, oral, 75 mg, Cmax,ss, young, 75 mg QD, multiple dose): 1020 nM | Tmax ([2]; human, plasma, oral, 75 mg, tmax, young, 75 mg BID, single dose): 4.02 h | Tmax ([2]; human, plasma, oral, 75 mg, tmax,ss, young, 75 mg BID, multiple dose, tmax,22 given): 3.5 h | Tmax ([2]; human, plasma, oral, 75 mg, tmax,ss, young, 75 mg QD, multiple dose): 4.5 h | exposure multiple (AUC0–24 and Cmax), 75-mg BID dose group vs 25-mg dose group ([2]; in vivo): 3.2 fold | increase in AUCτ,ss, 75 mg BID vs. 75 mg QD ([2]; multiple dosing): 14% | increase in Cmax,ss, 75 mg BID vs. 75 mg QD ([2]; multiple dosing): 90% | Cmax ([2]; read-out: Cmax,ss, young, 10 mg QD, multiple dose): 221 nM | AUCτ,ss,norm ([2]; young, 10 mg QD, multiple dose): 387 (22.2) nmol·h/L/mg | Cmax,ss,norm ([2]; young, 10 mg QD, multiple dose): 22.1 (19.5) nmol/L/mg | AUC0–24,norm ([2]; young, 10 mg QD, single dose): 141 (20.1) nmol·h/L/mg | Cmax,norm ([2]; young, 10 mg QD, single dose): 10.9 (19.0) nmol/L/mg | AUCτ,ss,norm ([2]; young, 25 mg QD, multiple dose): 425 (31.7) nmol·h/L/mg | Cmax,ss,norm ([2]; young, 25 mg QD, multiple dose): 23.3 (27.6) nmol/L/mg | AUC0–24,norm ([2]; young, 25 mg QD, single dose): 149 (18.2) nmol·h/L/mg | Cmax,norm ([2]; young, 25 mg QD, single dose): 11.1 (19.7) nmol/L/mg | AUCτ,ss,norm ([2]; young, 50 mg QD, multiple dose): 285 (29.4) nmol·h/L/mg | Cmax,ss,norm ([2]; young, 50 mg QD, multiple dose): 16.0 (26.3) nmol/L/mg | AUC0–24,norm ([2]; young, 50 mg QD, single dose): 120 (24.4) nmol·h/L/mg | Cmax,norm ([2]; young, 50 mg QD, single dose): 7.95 (28.7) nmol/L/mg | AUCτ,ss,norm ([2]; young, 75 mg BID, multiple dose, AUCτ,22,norm given): 251 (20.2) nmol·h/L/mg | Cmax,ss,norm ([2]; young, 75 mg BID, multiple dose, Cmax,22,norm given): 25.8 (17.2) nmol/L/mg | AUC0–24,norm ([2]; young, 75 mg BID, single dose): 160 (13.7) nmol·h/L/mg | Cmax,norm ([2]; young, 75 mg BID, single dose): 11.8 (8.72) nmol/L/mg | AUCτ,ss,norm ([2]; young, 75 mg QD, multiple dose): 220 (29.6) nmol·h/L/mg | Cmax,ss,norm ([2]; young, 75 mg QD, multiple dose): 13.6 (23.1) nmol/L/mg | AUC0–24,norm ([2]; young, 75 mg QD, single dose): 95.6 (17.9) nmol·h/L/mg | Cmax,norm ([2]; young, 75 mg QD, single dose): 6.01 (17.9) nmol/L/mg | AUC0–tz, adjusted gMean ratio evening/morning (90% CI) ([3]; 25 mg single dose): 120 (107–135) % | AUC0–∞, adjusted gMean ratio evening/morning (90% CI) ([3]; 25 mg single dose): 118 (104–134) % | Cmax, adjusted gMean ratio evening/morning (90% CI) ([3]; 25 mg single dose): 115 (98.1–136) % | higher gMean Cmax, evening compared with morning administration ([3]; 25 mg single dose, 90% CI 98.1–136): 15% | higher AUC0–tz, evening compared with morning administration ([3]; 25 mg single dose, 90% CI 107–135): 20% | AUC0–tz, adjusted gMean ([3]; 25 mg single evening dose, fasted): 8.41 µM·h | higher exposure, evening compared with morning ([3]; 25-mg tablet): 15–20% | AUC(0-t) ([3]; human, plasma, oral, 25 mg): 7 µM·h | Tmax ([3]; human, plasma, oral, 25 mg): 4.5 h | AUC(0-inf) ([3]; human, plasma, oral, 25 mg, AUC0–∞, adjusted gMean, 25 mg single morning dose, fasted): 8.77 µM·h | Cmax ([3]; human, plasma, oral, 25 mg, Cmax, adjusted gMean, 25 mg single morning dose, fasted): 241 nM
